Laboratory results: ChEMBL document CHEMBL5724801, “EUbOPEN Chemogenomics Library - Multiplex” (2024)
Values joined by “and” are separate entries in the source; they are usually repeats but may differ in a detail not shown here. Equal values may be shown once.

Each molecule was assayed on U2OS (assay: Multiplex assay against U2OS). Settings: human, 12 h, 1 µM, compound concentration 1 uM.
Type: toxicity, cell-based
In short: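 Per cents of healthy-nucleus cells form the tubulin, mitochondrial-mass and membrane-permeability phenotype values. Live cells were stained at seeding with Hoechst33342, BioTracker Green Microtubule Cytoskeleton Dye, MitoTracker Red and Annexin V Alexa Fluor 680. After compound addition they were imaged on a CQ1 microscope at 37°C and 5% CO2, and CellPathfinder machine-learning gating split them into Hoechst high-intensity objects or normal cells, normal cells into healthy, pyknosed or fragmented nuclei, and pyknosed cells into mitotic or apoptotic.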

Row | SMILES | Population Apoptotic (%) | Population Fragmented Nuclei (%) | Population Healthy Nuclei (%) | Population Hoechst High Intensity Objects (%) | Population Membrane Permeable-Phenotype (%) | Population Mitochondria Different-Phenotype (%) | Population Mitotic Cells (%) | Population Normal (%) | Population Pyknosed Nuclei (%) | Population Tubulin-Different-Phenotype (%)
1 | COc1ccc2c(c1OCc1ccccc1)C[C@@H](C(=O)O)N(C(=O)C(c1ccccc1)c1ccccc1)C2 [OLODANRIGAN] | 82% and 66% | 31% and 18% | 59% and 75% | 2% and 3% | 4% and 6% | 0% and 4% | 17% and 33% | 97% and 96% | 8% and 5% | 1% and 2%
2 | COc1cc(N2CCN(C)CC2)ccc1Nc1nccc(-c2cn(C)c3cnccc23)n1 | 42.42% and 21.43% | 1.36% and 2.74% | 89.7% and 78.08% | 0.27% and 0% | 5.14% and 14.04% | – | 57.58% and 78.57% | 99.73% and 100% | 8.94% and 19.18% | 5.14% and 4.39%

Same assay, conditions: human, 12 h, 1 µM, compound concentration 1 uM

Row | SMILES | Total Cell Count
3 | COc1ccc2c(c1OCc1ccccc1)C[C@@H](C(=O)O)N(C(=O)C(c1ccccc1)c1ccccc1)C2 [OLODANRIGAN] | 286 and 112
4 | COc1cc(N2CCN(C)CC2)ccc1Nc1nccc(-c2cn(C)c3cnccc23)n1 | 370 and 146

Same assay, conditions: human, 12 h, 10 µM, compound concentration 10 uM

Row | SMILES | Population Apoptotic (%) | Population Fragmented Nuclei (%) | Population Healthy Nuclei (%) | Population Hoechst High Intensity Objects (%) | Population Membrane Permeable-Phenotype (%) | Population Mitochondria Different-Phenotype (%) | Population Mitotic Cells (%) | Population Normal (%) | Population Pyknosed Nuclei (%) | Population Tubulin-Different-Phenotype (%)
5 | COc1ccc2c(c1OCc1ccccc1)C[C@@H](C(=O)O)N(C(=O)C(c1ccccc1)c1ccccc1)C2 [OLODANRIGAN] | 78% and 81% | 30% and 26% | 64% and 63% | 1% and 0% | 6% and 2% | 1 | 21% and 18% | 98% and 99% | 5% and 10% | 2%
6 | COc1cc(N2CCN(C)CC2)ccc1Nc1nccc(-c2cn(C)c3cnccc23)n1 | 48.67% and 23.94% | 6.32% and 4.8% | 61.21% and 38.4% | 0% | 33.33% and 66.67% | – | 51.33% and 76.06% | 100% | 32.47% and 56.8% | 60.56% and 58.33%

Same assay, conditions: human, 12 h, 10 µM, compound concentration 10 uM

Row | SMILES | Total Cell Count
7 | COc1ccc2c(c1OCc1ccccc1)C[C@@H](C(=O)O)N(C(=O)C(c1ccccc1)c1ccccc1)C2 [OLODANRIGAN] | 273 and 110
8 | COc1cc(N2CCN(C)CC2)ccc1Nc1nccc(-c2cn(C)c3cnccc23)n1 | 348 and 125

Same assay, conditions: human, 24 h, 1 µM, compound concentration 1 uM

Row | SMILES | Population Apoptotic (%) | Population Fragmented Nuclei (%) | Population Healthy Nuclei (%) | Population Hoechst High Intensity Objects (%) | Population Membrane Permeable-Phenotype (%) | Population Mitochondria Different-Phenotype (%) | Population Normal (%) | Population Pyknosed Nuclei (%) | Population Tubulin-Different-Phenotype (%) | Total Cell Count
9 | COc1ccc2c(c1OCc1ccccc1)C[C@@H](C(=O)O)N(C(=O)C(c1ccccc1)c1ccccc1)C2 [OLODANRIGAN] | 87% and 55% | 25% and 18% | 64% and 74% | 0% and 2% | 2% and 9% | 0% and 6% | 99% and 97% | 10% and 6% | 2% and 5% | 311 and 143
10 | COc1cc(N2CCN(C)CC2)ccc1Nc1nccc(-c2cn(C)c3cnccc23)n1 | 46.67% and 20.69% | 0.88% and 3.53% | 89.18% and 79.41% | 0% | 3.96% and 9.63% | – | 100% | 9.93% and 17.06% | 3.71% and 5.19% | 453 and 170

Same assay, conditions: human, 24 h, 1 µM, compound concentration 1 uM

Row | SMILES | Population Mitotic Cells (%)
11 | COc1cc(N2CCN(C)CC2)ccc1Nc1nccc(-c2cn(C)c3cnccc23)n1 | 53.33% and 79.31%

Same assay, conditions: human, 24 h, 10 µM, compound concentration 10 uM

Row | SMILES | Population Apoptotic (%) | Population Fragmented Nuclei (%) | Population Healthy Nuclei (%) | Population Hoechst High Intensity Objects (%) | Population Membrane Permeable-Phenotype (%) | Population Mitochondria Different-Phenotype (%) | Population Normal (%) | Population Pyknosed Nuclei (%) | Population Tubulin-Different-Phenotype (%) | Total Cell Count
12 | COc1ccc2c(c1OCc1ccccc1)C[C@@H](C(=O)O)N(C(=O)C(c1ccccc1)c1ccccc1)C2 [OLODANRIGAN] | 83% and 50% | 27% and 22% | 66% and 72% | 1% and 0% | 4% | 0% and 1% | 98% and 100% | 5% and 4% | 1% and 2% | 318 and 123
13 | COc1cc(N2CCN(C)CC2)ccc1Nc1nccc(-c2cn(C)c3cnccc23)n1 | 79.82% and 63.75% | 10.27% and 17.39% | 55.29% and 24.64% | 0% | 25.68% and 44.12% | – | 100% | 34.44% and 57.97% | 53.55% and 44.12% | 331 and 138

Same assay, conditions: human, 24 h, 10 µM, compound concentration 10 uM

Row | SMILES | Population Mitotic Cells (%)
14 | COc1cc(N2CCN(C)CC2)ccc1Nc1nccc(-c2cn(C)c3cnccc23)n1 | 20.18% and 36.25%

Same assay, conditions: human, 48 h, 1 µM, compound concentration 1 uM

Row | SMILES | Population Apoptotic (%) | Population Fragmented Nuclei (%) | Population Healthy Nuclei (%) | Population Hoechst High Intensity Objects (%) | Population Membrane Permeable-Phenotype (%) | Population Mitochondria Different-Phenotype (%) | Population Mitotic Cells (%) | Population Normal (%) | Population Pyknosed Nuclei (%) | Population Tubulin-Different-Phenotype (%)
15 | COc1ccc2c(c1OCc1ccccc1)C[C@@H](C(=O)O)N(C(=O)C(c1ccccc1)c1ccccc1)C2 [OLODANRIGAN] | 91% and 78% | 22% and 14% | 70% and 77% | 3% and 4% | 4% and 3% | 1% and 3% | 8% and 21% | 96% and 95% | 7% | 2%
16 | COc1cc(N2CCN(C)CC2)ccc1Nc1nccc(-c2cn(C)c3cnccc23)n1 | 46.51% and 48.94% | 1.87% and 5.31% | 87.42% and 75.51% | 0% | 1.42% and 4.86% | – | 53.49% and 51.06% | 100% | 10.71% and 19.18% | 2.14% and 3.78%

Same assay, conditions: human, 48 h, 1 µM, compound concentration 1 uM

Row | SMILES | Total Cell Count
17 | COc1ccc2c(c1OCc1ccccc1)C[C@@H](C(=O)O)N(C(=O)C(c1ccccc1)c1ccccc1)C2 [OLODANRIGAN] | 483 and 184

Same assay, conditions: human, 48 h, 10 µM, compound concentration 10 uM

Row | SMILES | Population Apoptotic (%) | Population Fragmented Nuclei (%) | Population Healthy Nuclei (%) | Population Hoechst High Intensity Objects (%) | Population Membrane Permeable-Phenotype (%) | Population Mitochondria Different-Phenotype (%) | Population Mitotic Cells (%) | Population Normal (%) | Population Pyknosed Nuclei (%) | Population Tubulin-Different-Phenotype (%)
18 | COc1ccc2c(c1OCc1ccccc1)C[C@@H](C(=O)O)N(C(=O)C(c1ccccc1)c1ccccc1)C2 [OLODANRIGAN] | 88% and 85% | 20% and 18% | 71% and 77% | 1 | 5% and 7% | 1% and 6% | 11% and 14% | 98 | 8% and 4% | 3% and 5%
19 | COc1cc(N2CCN(C)CC2)ccc1Nc1nccc(-c2cn(C)c3cnccc23)n1 | 82.73% and 95.65% | 15.62% and 15.79% | – | 0 | 15.15% and 25% | – | – | 100 | 30.14% and 69.17% | 53.54% and 40%

Same assay, conditions: human, 48 h, 10 µM, compound concentration 10 uM

Row | SMILES | Total Cell Count
20 | COc1ccc2c(c1OCc1ccccc1)C[C@@H](C(=O)O)N(C(=O)C(c1ccccc1)c1ccccc1)C2 [OLODANRIGAN] | 451 and 163
21 | COc1cc(N2CCN(C)CC2)ccc1Nc1nccc(-c2cn(C)c3cnccc23)n1 | 365 and 133
